According to ChEMBL document CHEMBL4513216, “Probing the Open Global Health Chemical Diversity Library for Multistage-Active Starting Points for Next-Generation Antimalarials” (ACS Infect Dis, 2020):

assay: Toxicity liver stage against HepG2, at 10uM; type: cell-based; design: test concentration 10 uM, cell line HepG2-A16-CD81EGFP; conditions: human, HepG2-A16-CD81EGFP cells; read-out: INHIBITION
How it was run: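 Uninfected HepG2-A16-CD81EGFP cells, 3 × 10^3 per well, 1536-well, plated on prespotted compound at 10 μM final, parasite-free screening media added to match infected plates; puromycin 10 μM positive, DMSO 0.5% negative; run in parallel with 48 h PbLuc assay at 37 °C, 5% CO2; viability by CellTiter-Glo luminescence, normalized to controls.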

Row | Compound | cytotoxicity at 10 µM
1 | CC1(C)CNC(=O)CN(C(=O)Cc2ccccc2)C1 | -6.92%
2 | O=C(Cc1cnc(-n2cccc2)s1)NCCCO | -3.14%
3 | Cc1n[nH]c2nc(-c3cccc(Cl)c3)cc(C(=O)O)c12 | -1.05%
4 | O=c1ccc(-n2ccnc2)nn1CCNS(=O)(=O)c1ccc(F)c(Cl)c1 | -4.39%
5 | CNC(=O)c1nnn(-c2ccccc2F)c1-c1ccccn1 | -4.21%
6 | O=c1ccc2c(n1Cc1cccnc1)CCC(NCc1cccnc1)C2 (stereo not given) | 19.2%
7 | CN(C)C(=O)N1CC2(CCOCC2)c2cc(NS(=O)(=O)C3CC3)ccc21 | -7.15%
8 | COCCN1CCc2ncc(CN(C)C)n2CC1 | -0.0807%
9 | CNC(=O)[C@@H]1COC[C@H]2CN(C(=O)c3ccc(OC)cc3)C[C@H]21 | 9.48%
10 | CN1CCC(c2cccc(NCc3ccncc3)n2)CC1 | 6.08%
11 | Cc1cc(-c2cnc(N3CCOCC3)nc2-c2cccnc2C)on1 | -21.4%
12 | CCN1CCCC(c2cc(Nc3cnccn3)nc(C)n2)C1 (stereo not given) | -12.9%
13 | Cc1ccc(CC(=O)N(C)CC2(O)CCCN(c3ccccn3)C2)s1 (stereo not given) | -14.1%
14 | COc1ccccc1CNC(=O)c1ccccc1-n1cnc(CN)c1 | -10.6%
15 | CC(O)c1cn(Cc2ccccc2)nn1 (stereo not given) | 7.62%
16 | Cc1cccn2cc(CN3CCC(N4CCN(C)C4=O)CC3)nc12 | 7.31%
17 | Cc1cccc(NC(=O)CNC(=O)c2ccccc2F)c1 | -1.24%
18 | N#CCCN(CC1CCOC1)Cn1ccc(-c2ccsc2)n1 (stereo not given) | -2.68%
19 | O=C(NCC1CCS(=O)(=O)C1)c1ccco1 (stereo not given) | -7%
20 | COc1ccc2cc(C(=O)NCCc3nc(C)no3)[nH]c2c1 | 9.63%
21 | CN1CCN(CC(NCc2ccc(F)cc2)c2ccccc2)CC1 (stereo not given) | -15.7%
22 | Cc1nc(CN2CCN(C(=O)Cc3cccc(Cl)c3)CC2)no1 | -4.76%
23 | CCC(CC)c1cc(CNC(=O)N2CCCC(c3ncc[nH]3)C2)on1 (stereo not given) | -2.02%

Row | Compound | cytotoxicity at 10 µM
24 | CC(C)C(O)C(C)(C)CNC(=O)NCc1ccc(-n2cncn2)cc1 (stereo not given) | -8.14%
25 | CCc1cnc(CN(C)C2CCN(CCCS(=O)(=O)NC)C2)o1 (stereo not given) | 7.82%
26 | O=C(c1csc(-c2ncccn2)n1)N1CCN2CCCCC2C1 (stereo not given) | 4.55%
27 | COc1ccc2cccc(CC(=O)NCc3n[nH]c(=O)[nH]3)c2c1 | -3.22%
28 | CCCc1nccn1-c1cccc(CN2CCCC2)c1 | -4.87%
29 | CC(C)N1CC(C(=O)N2CCN(CCn3cccc3)CC2)CC1=O (stereo not given) | -4.97%
30 | CCc1nc(N2CCCC(CO)(CCOC)C2)ncc1C (stereo not given) | 4.93%
31 | O=C(CCc1cc(Cl)no1)N1CCN(CCn2cncn2)CC1 | -1.84%
32 | CCN1CCN(C[C@@H]2CN(c3ncccc3F)C[C@@H]2CO)CC1 | -6.45%
33 | Cc1nc2c(c(=O)[nH]1)CN(C(=O)CC[C@@H]1CCCN3CCCC[C@H]13)C2 | 17%
34 | CCN1CCC(CNC(=O)C(c2ccc(F)cc2)N(C)C)(N(C)C)CC1 (stereo not given) | -0.288%
35 | CCNC(=O)[C@@H]1C[C@H](N)CN1C(=O)Cc1cc(C)ccc1C | 2.43%
36 | Fc1ccc(Cn2ncc3c2CN(c2ncccn2)C3)cc1 | 1.5%
37 | CCC(=O)N1CCN(C(=O)Nc2cccc(C#N)c2)[C@H]2CS(=O)(=O)C[C@H]21 | -46%
38 | CCc1c(C)sc(NC(=O)CN2CCOCC2)c1C(=O)OC | 19.3%
39 | COCc1nc(C(=O)NS(=O)(=O)c2ccc(F)cc2F)cs1 | -8.51%
40 | CC(=O)NCc1ccc(C(=O)N2CCCC2c2cnn(C)c2)o1 (stereo not given) | -8.67%
41 | CC1CCN(CC(=O)NC2CCN(C(C)c3ccccc3)CC2)CC1 (stereo not given) | -6.36%
42 | Cc1cc(C[C@@H]2CCC[C@H]2NCc2cc(F)ccc2F)on1 | -5.72%
43 | CC(=O)N1[C@H](Cn2cncn2)C[C@@H]2CN(CC3CC3)CC[C@@H]21 | -3.64%
44 | COCCN1CC[C@]2(CN(Cc3ccccn3)C[C@H]2C)C1=O | 8.86%
45 | O=C([C@H]1COC[C@H]2CN(C3CCOCC3)C[C@H]21)N1CCCO1 | -4.68%
